Test results as given in ChEMBL document CHEMBL1148969, “Lanostanoid triterpenes from Laetiporus sulphureus and apoptosis induction on HL-60 human myeloid leukemia cells” (J Nat Prod, 2004).
The source made the active and inactive calls. The rule behind the calls is not given here.

Tests used:
HL-60 [1] = assay: Cytotoxicity against human HL60 cells after 96 hrs by MTT assay; assay type: functional, cell-based; settings: for IC50: HL-60, 96 h
Outline: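 HL-60 promyelocytic leukemia cells; growth inhibition read by MTT; IC50 determined graphically for each experiment by curve fitting. Mean ± SEM of two independent experiments with three determinations each; ursolic acid as positive control.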

HL-60 [2] = assay: Induction apoptosis in human HL60 cells assessed as cytochrome c release from mitochondria at 10 uM after 6 hrs by Western blot analysis; assay type: functional, cell-based
Outline: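 Cells treated 6 h at 10 µM; cytosolic fraction isolated and immunoblotted with monoclonal anti-cytochrome c (band near 15 kDa); β-actin loading control.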

HL-60 [3] = assay: Induction apoptosis in human HL60 cells assessed as condensation of chromatin at 10 uM after 8 hrs by fluorescence microscopy; assay type: functional, cell-based
Outline: (§1)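 HL-60 cells cultured with or without 10 µM compound for 8 h, stained with Hoechst 33258; nuclei examined by fluorescence microscopy for chromatin condensation, shrinkage and apoptotic bodies.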

HL-60 [4] = assay: Induction apoptosis in human HL60 cells assessed as caspase 3 activity after 6 hrs; assay type: functional, cell-based
Outline: (§2)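 HL-60 cells given 10 µM for 6 h; lysates with equal protein incubated with colorimetric substrate DEVD-pNA, absorbance at 405 nm. Expressed as fold increase over untreated control; representative experiment in duplicate; etoposide 10 µM positive control.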

HL-60 [5] = assay: Induction apoptosis in human HL60 cells assessed as […] DNA fragmentation at 30 uM after 16 hrs by electrophoresis; assay type: functional, cell-based
Outline: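 Cells treated 16 h at 30 µM; total cellular DNA extracted, run on 2% agarose gel, ethidium bromide stained and internucleosomal ladder viewed under UV; etoposide 3 µM positive control.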

HL-60 [6] = assay: Induction apoptosis in human HL60 cells assessed as appearance of apoptotic bodies at 10 uM after 8 hrs by fluorescence microscopy; assay type: functional, cell-based; outline: as §1
HL-60 [7] = assay: Induction apoptosis in human HL60 cells assessed as PARP1 cleavage at 10 uM after 6 hrs by SDS-PAGE; assay type: functional, cell-based
Outline: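 After 6 h at 10 µM, equal protein from whole-cell lysates run on SDS-PAGE, blotted and probed with anti-PARP-1 monoclonal antibody detecting native 116 kDa and cleaved 85 kDa forms; etoposide positive control.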

HL-60 [8] = assay: Induction apoptosis in human HL60 cells assessed as caspase 3 activity at 10 uM after 6 hrs relative to control; assay type: functional; outline: as §2
HL-60 [9] = assay: Induction apoptosis in human HL60 cells assessed as appearance of apoptotic nuclei at 30 uM after 8 hrs by fluorescence microscopy; assay type: functional, cell-based
Outline: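 Cells exposed to 30 µM for 8 h, then Hoechst 33258 (bisbenzimide) stained; apoptotic nuclei counted by fluorescence microscopy. Mean ± standard error of one experiment in triplicate, repeated once separately; etoposide as positive control.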

SMILES | Activity (HL-60 [1]) | IC50 (HL-60 [1]) [µM] | Activity (HL-60 [2]) | Activity (HL-60 [3]) | Activity (HL-60 [4]) | Activity (HL-60 [5]) | Activity (HL-60 [6]) | Activity (HL-60 [7]) | fold change (FC) (HL-60 [8]) | Activity (HL-60 [9])
CC(C)=CCC[C@@H](C(=O)O)[C@H]1C[C@H](O)[C@@]2(C)C3=C(CC[C@]12C)[C@@]1(C)CC[C@H](O)C(C)(C)[C@@H]1CC3 | Dose-dependent effect | 12 |  |  |  |  |  |  |  | 
C=C(CC[C@@H](C(=O)O)[C@H]1C[C@H](O)[C@@]2(C)C3=C(CC[C@]12C)[C@@]1(C)CCC(=O)C(C)(C)[C@@H]1CC3)C(C)C | Dose-dependent effect | 407 |  |  |  |  |  |  |  | 
C=C(CC[C@@H](C(=O)O)[C@H]1C[C@H](OC(C)=O)[C@@]2(C)C3=C(CC[C@]12C)[C@@]1(C)CCC(=O)C(C)(C)[C@@H]1CC3)C(C)C | Dose-dependent effect | 25 | Active | Active | Dose-dependent effect | Active | Active |  |  | 
C=C(CC[C@@H](C(=O)O)[C@H]1CC[C@@]2(C)C3=C(CC[C@]12C)[C@@]1(C)CC[C@H](OC(C)=O)C(C)(C)[C@@H]1CC3)C(C)C [ACETYL EBURICOIC ACID] | Dose-dependent effect | 15 | Active | Active | Dose-dependent effect | Active | Active | Active | 7 | Active
CC(=O)O[C@H]1CC[C@]2(C)C3=C(CC[C@H]2C1(C)C)[C@]1(C)CC[C@H]([C@@H](CCC=C(C)C)C(=O)O)[C@@]1(C)CC3 [ACETYL TRAMETENOLIC ACID] | Dose-dependent effect | 31 |  | Active | Dose-dependent effect | Active | Active |  |  | Active
C=C(CC[C@@H](C(=O)O)[C@H]1CC[C@@]2(C)C3=C(CC[C@]12C)[C@@]1(C)CC[C@H](O)C(C)(C)[C@@H]1CC3)C(C)C [EBURICOIC ACID] | Dose-dependent effect | 25 |  | Active | Dose-dependent effect | Active | Active |  |  | 
C=C(CC[C@@H](C(=O)O)[C@H]1C[C@H](O)[C@@]2(C)C3=C(CC[C@]12C)[C@@]1(C)CC[C@H](O)C(C)(C)[C@@H]1CC3)C(C)C [SULFURENIC ACID] | Dose-dependent effect | 14 |  |  |  |  |  |  |  | 
C[C@H]1[C@H](C)CC[C@]2(C(=O)O)CC[C@]3(C)C(=CC[C@@H]4[C@@]5(C)CC[C@H](O)C(C)(C)[C@@H]5CC[C@]43C)[C@H]12 [URSOLIC ACID] | Dose-dependent effect | 21 |  |  |  |  |  |  |  | 
